Experimental data reported in publication PMC8603004 (EFSA Journal, 2021).
Marks after values point to notes of the source that are not given here.

What was measured:
[1] = tested on: bone marrow cells of NMRI BR mice; assay: In vivo micronucleus test, intraperitoneal
Summary of the method: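 A preliminary intraperitoneal toxicity study in NMRI BR mice set the top dose for the OECD TG 474 bone marrow micronucleus test. In the main test, mice were dosed ip at 250, 500 and 1,000 mg/kg bw and sampled at 24 h; top-dose and control groups were also sampled at 48 h. 2,000 PCEs were scored per animal.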

[2] = Second goat experiment, pre‐dosed 5 days; type: in vivo, lactating goat
[3] = tested on: Salmonella Typhimurium strains TA98, TA100, TA102, TA1535 and TA1537; assay: Ames microsuspension test; type: cell-based; details: 1.6 to 500 μg/plate, with and without metabolic activation
[4] = Incubation of 14C‐3‐NOP in liver fractions; type: in vitro ADME, humans; details: human, liver S9 and liver cytosol
Summary of the method: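 14C-labelled test compound was incubated with or without NAD+ in liver S9, cytosol and microsomes from Sprague–Dawley rat, Wistar Han rat, Beagle dog and human. Aliquots were taken at several time points and the proteins precipitated. Supernatants were analysed by liquid scintillation counting and radio-HPLC, and half-life was derived from the time course.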

[5] = Third in vitro rumen fluid trial; details: 39°C
[6] = Eye irritation study
[7] = Second in vivo toxicokinetic study, metabolic profile in gut and plasma; parameters: species or system male Wistar rats
Summary of the method: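 Single oral dose of 500 mg/kg bw 14C-labelled test compound to male Wistar rats. One animal per time point was killed at 1, 2 and 3 h post-dose and blood was collected. Stomach, small intestine, caecum and colon contents were removed for total radioactivity. Metabolites were characterised by NMR and/or LC/MS.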

[8] = Octanol–water partition coefficient; type: physicochemical
[9] = tested on: Chinese hamster V79 cells; assay: In vitro micronucleus assay with CREST staining; type: cell-based
[10] = First in vivo toxicokinetic study; parameters: species or system male Wistar rats
Summary of the method: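 Male Wistar rats received a single oral dose of 500 mg/kg bw 14C-labelled test compound under OECD TG 417 and were killed 48 h post-dose. Total radioactivity was measured in plasma, excreta and selected organs and tissues. Tissue levels were expressed as μg test-compound-eq/g and recovery as % of applied dose.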

[11] = tested on: Wistar rats; assay: 2‐year carcinogenicity study; type: in vivo
[12] = ADME in a lactating goat; type: in vivo
[13] = tested on: Wistar rats; assay: 90‐day oral gavage study; type: in vivo
[14] = tested on: Holstein Friesian dairy cows; assay: Three long‐term studies on enteric methane output; type: in vivo
[15] = tested on: Chinese hamster V79 cells; assay: In vitro micronucleus assay; type: cell-based
Summary of the method: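 OECD TG 487 study, non-GLP, in Chinese hamster V79 cells. Concentrations were set from a dose-range finding test. Without S9-mix, cells had continuous 24 h treatment up to 1,243 μg/mL. With S9-mix, cells had short 4 h treatment plus 20 h recovery up to 310 μg/mL. Micronuclei were scored against the historical vehicle control range.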

[16] = 3.28 mg/kg bw per day, two days labelled
[17] = study 1 WUR, 54 mg 3‐NOP/kg TMR DM intake
[18] = study 2 UK, 57 mg 3‐NOP/kg TMR DM intake
[19] = study 3 PSU, 61 mg 3‐NOP/kg TMR DM intake

SMILES: O=[N+]([O-])OCCCO [3‐NOP, propan‐1,3‐diol‐mononitrate]
- Frequency of micronuclei ([1]; 250, 500 and 1,000 mg/kg bw intraperitoneally): comparable between treated and negative control groups
- Dose showing mortality ([1]; preliminary toxicity study, intraperitoneal): 2,000 mg/kg bw
- Radioactivity excreted via faeces [2, 16]: 0.71 % of radioactivity totally app
- Radioactivity excreted via milk [2, 16]: 4.48 % of radioactivity totally app
- Radioactivity excreted via urine [2, 16]: 1.97 % of radioactivity totally app
- Radioactivity in the intestinal tract content [2, 16]: 14.87 % of radioactivity totally app
- Radioactivity remaining in the total edible tissues [2, 16]: 8.99 % of radioactivity totally app
- Total radioactivity excreted [2, 16]: 7.18%
- Total recovery at sacrifice [2, 16]: 31.04%
- Radioactive residues in plasma ([2]; 0.5 h after the first administration): 2.31 mg 3‐NOP‐equivalents/kg
- Plasma radioactivity associated with the plasma protein fraction ([2]; 0.5 h post‐dose): 4.4%
- Radioactivity in the aqueous phase of plasma ([2]; 0.5 h post‐dose): 95.6%
- Plasma radioactivity associated with the plasma protein fraction ([2]; 24 h post‐dose): 89.4%
- Radioactivity in the aqueous phase of plasma ([2]; 24 h post‐dose): 10.6%
- Nitrate esters in the aqueous phase of plasma, not detectable (LOD) ([2]; LOD ≤ 0.07): < 0.07 mg/kg
- Nitrate esters in the aqueous milk fraction, not detectable (LOD) ([2]; LOD ≤ 0.21): < 0.21 mg/kg
- Radioactive residues in plasma ([2]; at sacrifice): 1.6 mg 3‐NOP‐equivalents/kg
- Revertant colonies [3]: No significant increase in the mean number of revertant colonies
- half-life [4]: ~42 min
- 3‐NOP concentration remaining after 16 h ([5]; 1 mg/L, anaerobic, n = 6): 1.0%
- 3‐NOP concentration remaining after 16 h ([5]; aerobic control, n = 2): 31.9%
- Eye irritation potential [6]: eye irritant
- Intact compound, share of radioactivity in small intestine content ([7]; 1 and 3 h after 500 mg/kg bw): < 4%
- Intact compound, share of radioactivity in stomach content ([7]; 1 and 3 h after 500 mg/kg bw): more than 80%
- Radioactivity in plasma ([7]; 1 h post‐dose): 713 μg 3‐NOP‐eq/g
- Radioactivity in plasma ([7]; 2 h post‐dose): 522 μg 3‐NOP‐eq/g
- Radioactivity in plasma ([7]; 3 h post‐dose): 156 μg 3‐NOP‐eq/g
- Overall radioactivity recovered ([7]; after 1 h): 88 % of the dose
- Overall radioactivity recovered ([7]; after 2 h): 78 % of the dose
- Overall radioactivity recovered ([7]; after 3 h): 58 % of the dose
- Radioactivity in urine ([7]; urine 0 to 2 h of one animal): 13.7 % of the applied dose
- log KOW [8]: 0.399
- Micronuclei containing chromosome fragments (CREST staining) ([9]; 540 μg/mL): 79%
- Micronucleus frequency ([9]; with metabolic activation, 3 + 21 h, at 540, 570 and 600 μg/mL): statistically significant increase in micronuclei
- Mean overall recovery of the radioactivity applied ([10]; 48 h): 28%
- Radioactivity recovered from tissues, organs and carcass ([10]; 48 h): 5.5 % of the dose
- Radioactivity remaining in gastrointestinal content ([10]; 48 h): 0.2 % of the dose
- Radioactivity concentration in adrenal glands ([10]; 48 h after 500 mg/kg bw): 113.9 μg 3‐NOP‐eq/g
- Radioactivity concentration in brain ([10]; 48 h after 500 mg/kg bw): 31.2 μg NOP‐eq/g
- Radioactivity concentration in fat ([10]; 48 h after 500 mg/kg bw): 23.5 μg NOP‐eq/g
- Radioactivity concentration in kidney ([10]; 48 h after 500 mg/kg bw): 71.6 μg 3‐NOP‐eq/g
- Radioactivity concentration in liver ([10]; 48 h after 500 mg/kg bw): 139.6 μg 3‐NOP‐eq/g
- Radioactivity concentration in muscle ([10]; 48 h after 500 mg/kg bw): 27.1 μg NOP‐eq/g
- Radioactivity recovered in total excreta ([10]; at 48 h): 20 % of the dose
- Radioactivity recovered in urine ([10]; first 24 h): 17.6 % of the dose
- Radioactivity recovered in urine ([10]; interval 24‐48 h): 0.3 % of the dose
- Cmax radioactivity in plasma ([10]; single oral 500 mg/kg bw): about 600 μg 3‐NOP‐eq/g
- Radioactivity in plasma after 48 h ([10]; single oral 500 mg/kg bw): 27 μg 3‐NOP‐eq/g
- Time of Cmax radioactivity in plasma ([10]; single oral 500 mg/kg bw): 1 h
- Radioactivity excreted in faeces ([10]; within 48 h): 2.3 % of the dose
- NOAEL ([11]; benign gastrointestinal mesenchymal tumours in small intestines): 100 mg 3‐NOP/kg bw per day
- Benign mesenchymal cell tumours (PWG) ([11]; females, 300 mg/kg bw per day): three
- Milk radioactivity in the aqueous phase of milk ([12]; 0–8 h after the sixth day of administration): 75.2%
- Radioactivity excreted via faeces ([12]; 4.34 mg/kg bw per day, 7 days): 1.9 % of total radioactivity appli
- Radioactivity excreted via milk ([12]; 4.34 mg/kg bw per day, 7 days): 6.42 % of total radioactivity appli
- Radioactivity excreted via urine ([12]; 4.34 mg/kg bw per day, 7 days): 3.5 % of total radioactivity appli
- Radioactivity in the intestinal tract content ([12]; 4.34 mg/kg bw per day, 7 days): 1.14 % of total radioactivity appli
- Radioactivity remaining in the total edible tissues ([12]; 4.34 mg/kg bw per day, 7 days): 4.98 % of total radioactivity appli
- Total radioactivity excreted ([12]; 4.34 mg/kg bw per day, 7 days): 11.85%
- Total recovery at sacrifice ([12]; 4.34 mg/kg bw per day, 7 days): 17.97%
- Milk radioactivity in the aqueous phase of milk ([12]; 8–24 h after the sixth day of administration): 59.0%
- Radioactive residues in plasma ([12]; 24 h after the first administration): 0.61 mg 3‐NOP‐eq/kg
- Radioactive residues in plasma ([12]; at sacrifice): 3.72 mg 3‐NOP‐equivalents/kg
- Nitrate esters in milk, not detectable (LOD) ([12]; milk collected 0–8 h post‐dose): < 0.82 mg 3‐NOP‐equivalent/kg
- Nitrate esters in milk, not detectable (LOD) ([12]; milk collected 8–24 h post‐dose): < 0.43 mg 3‐NOP‐equivalent/kg
- Plasma radioactivity non‐extractable in the protein precipitate ([12]; plasma collected at sacrifice): Eighty‐five
- NOAEL ([13]; females): 300 mg/kg bw per day
- NOAEL ([13]; males, effects on spermatogenesis): 100 mg 3‐NOP/kg bw per day
- Final BW [14, 17]: 668 kg
- Milk fat [14, 17]: 43.4 g/kg
- Milk protein [14, 17]: 36.3 ^* g/kg
- TMR DM intake [14, 17]: 18.4 kg/day
- kg EC milk/day [14, 17]: 25.7 kg EC milk/day
- kg EC milk/kg DMI [14, 17]: 1.36 ^* kg EC milk/kg DMI
- kg milk/day [14, 17]: 24.5 kg milk/day
- g CH4/kg EC milk ([14]; study 1 WUR, 54 mg 3‐NOP/kg TMR DM intake (control 17.1)): 12.9 ^* (18.7) g CH4/kg EC milk
- g CH4/kg DM intake ([14]; study 1 WUR, 54 mg 3‐NOP/kg TMR DM intake (control 22.4)): 17.7 ^* (25.5) g CH4/kg DM intake
- g CH4/day ([14]; study 1 WUR, 54 mg 3‐NOP/kg TMR DM intake, average over 15 weeks (control 423)): 332 ^* (480) g CH4/day
- Final BW [14, 18]: 721 kg
- Milk fat [14, 18]: 39.9 ^* g/kg
- Milk protein [14, 18]: 33.4 g/kg
- TMR DM intake [14, 18]: 22.9 kg/day
- kg EC milk/day [14, 18]: 35.0 ^* kg EC milk/day
- kg EC milk/kg DMI [14, 18]: 1.53 kg EC milk/kg DMI
- kg milk/day [14, 18]: 36.0 kg milk/day
- g H2/day ([14]; study 2 UK, 57 mg 3‐NOP/kg TMR DM intake (control 2.6)): 10.6 ^* (2.4) g H2/day
- g CH4/kg EC milk ([14]; study 2 UK, 57 mg 3‐NOP/kg TMR DM intake (control 12.3)): 8.4 ^* (10.1) g CH4/kg EC milk
- g CH4/kg DM intake ([14]; study 2 UK, 57 mg 3‐NOP/kg TMR DM intake (control 20.3)): 13.5 ^* (16.7) g CH4/kg DM intake
- g CH4/day ([14]; study 2 UK, 57 mg 3‐NOP/kg TMR DM intake (control 449)): 292 ^* (400) g CH4/day
- Final BW [14, 19]: 648 kg
- Milk fat [14, 19]: 40.2 ^* g/kg
- Milk protein [14, 19]: 31.5 g/kg
- TMR DM intake [14, 19]: 25.7 kg/day
- kg EC milk/day [14, 19]: 37.5 kg EC milk/day
- kg EC milk/kg DMI [14, 19]: 1.47 kg EC milk/kg DMI
- kg milk/day [14, 19]: 38.2 kg milk/day
- g H2/day ([14]; study 3 PSU, 61 mg 3‐NOP/kg TMR DM intake (control 0.5)): 2.6 ^* (0.4) g H2/day
- g CH4/kg EC milk ([14]; study 3 PSU, 61 mg 3‐NOP/kg TMR DM intake (control 11.2)): 8.2 ^* (9.7) g CH4/kg EC milk
- g CH4/kg DM intake ([14]; study 3 PSU, 61 mg 3‐NOP/kg TMR DM intake (control 16.7)): 12.1 ^* (14.9) g CH4/kg DM intake
- g CH4/day ([14]; study 3 PSU, 61 mg 3‐NOP/kg TMR DM intake (control 410)): 308 ^* (403) g CH4/day
- Micronucleus frequency ([15]; absence of metabolic activation, up to 1,243 μg/mL, 24 h): no increase in micronucleus frequency
- Micronucleus frequency ([15]; presence of metabolic activation, up to 310 μg/mL, 4 + 20 h): statistically significant increase in micronuclei
